This excerpt belongs to a sample that is enriched for hits.
Insulin prom act: TRM-6 insulin promoter activation; AID 1296; TRM-6 cells (human fetal islet line), insulin promoter eGFP reporter, imaging; plate-scaled: unstimulated 0, stimulated control 100; hit rate 0.81% among 130,000; activation, % at 2 µM;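 active = activation at 2 µM above a set limit, confirmed on inspection of the cell images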;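 note: share of cells whose green reporter signal exceeds an intensity cutoff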
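Test system: TRM-6 insulin promoter–eGFP reporter cells / Quantity: 1,000 cells per well / Reagent: tamoxifen inducer, 0.75 µM, in seeding medium / Compound dosing: 2 µM final, single concentration / Schedule: overnight tamoxifen, then two-day compound incubation at 37 °C / Measured by: automated fluorescence imaging of paraformaldehyde-fixed, Hoechst-counterstained cells, green channel / Read-out: percent activation from GFP-positive cell fraction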
Each line names hits and unclear results; the compound was inactive in the other large screens; [ ] = remark or other dose.

COCCN1C(=O)/C(=C/c2ccc(N3CCCC3)cc2C)SC1=S	Insulin prom act 456[fluoresces]
Cc1nc(N2CCC(C)CC2)c2c(C)c(C(=O)Nc3ccccc3C(F)(F)F)sc2n1	none
CCCCC(=O)Nc1cccn2ncnc12	none
Clc1ccc(OCc2nnc(SCc3nc4ccccc4[nH]3)n2Cc2ccco2)cc1	Insulin prom act 129
COc1ccc2c(-c3ccccc3)cc(SCC(=O)N(C)C)nc2c1	none
O=C(CCS(=O)(=O)Cc1ccccc1)NCC1CCCO1 (stereo not given)	none
Cc1ccsc1/C=N/NC(=O)CNC(=O)c1ccc(S(=O)(=O)N2CCOCC2)cc1	none
CCN1/C(=C\c2ccc3cc(C)ccc3[n+]2CC)Sc2cc(C)c(C)cc21	Insulin prom act 413
COc1ccc(-c2nc(N)n(S(=O)(=O)c3ccc(C)cc3)n2)cc1	none
C[N+]1(CCC(=O)c2ccccc2)CCCCC1	none
CC(C)(C)N(C(=O)Cn1nnc(-c2ccc(F)cc2)n1)C(C(=O)NC1CCCC1)c1ccncc1 (stereo not given)	none
O=C(NCc1ccccc1)c1ccc(COCC(F)(F)F)o1	none
Cc1noc(C(=O)Nc2c(C)n(C)n(-c3ccccc3)c2=O)c1Cl	none
CS(=O)(=O)c1nc(-c2cccs2)cc(C(F)(F)F)n1	none
c1ccc(Cn2nnnc2C(c2cccnc2)N2CCN(C3CCCCC3)CC2)cc1 (stereo not given)	none
COc1ccc(OC)c(NC(=O)CCNS(=O)(=O)c2ccc3c(c2)oc(=O)n3C)c1	none
N#Cc1c(N2CCN(C(=O)c3ccccc3)CC2)nc(-c2ccccc2)c2c1CCCC2	Insulin prom act 79
NS(=O)(=O)c1ccc(CCNc2nc3c(-c4cccc(F)c4)nnn3c3ccccc23)cc1	none
CCN(CC)CCCNC(=O)Cn1ncn2cccc2c1=O	none
CCCCn1ccnc1C(=O)c1cc(S(=O)(=O)N2CCOCC2)ccc1C	Insulin prom act 89
CC1CC(C)CN(CCCNC(=O)C2CCN(S(=O)(=O)N3CCCCC3)CC2)C1 (stereo not given)	none
Cc1cccc(Oc2ncnc3onc(C)c23)c1C	none
O=C(CCNC(=O)OCc1ccccc1)NC1CCCCCC1	none
CSCC[C@H](NC(=O)CCn1nnc2ccccc2c1=O)C(=O)O	Insulin prom act 150
CN1/C(=C\C=C2/C(=O)Oc3ccccc3C2=O)C(C)(C)c2ccccc21	Insulin prom act 222.6
COc1ccc(-n2c(C(C)n3nc(C)c([N+](=O)[O-])c3C)n[nH]c2=S)cc1 (stereo not given)	Insulin prom act 515
c1ccc([C@H]2CC3C[C@@H](c4ccccc4)N2O3)cc1	none
NC(=O)C1(N2CCCCC2)CCN(C(=O)Nc2ccccc2C(F)(F)F)CC1	none
COc1ccc(C(=O)c2oc3ccccc3c2N)cc1	none
Cc1cc(C(F)(F)F)nc(SCC(=O)Nc2ccccc2)n1	none
CC(C)OCCCn1c(SCC(=O)N2CCc3ccccc32)nc2ccccc2c1=O	none
CCN(CC)c1ccc(C(=O)N/N=C/c2ccccc2OC(F)F)cc1	none
FC(F)(F)c1cccc(Oc2cc(C(F)(F)F)nc(-c3ccccn3)n2)c1	none
Cc1ccc(NC(=O)/C=C/c2ccc([N+](=O)[O-])s2)cc1	Insulin prom act 270
FC(F)(F)c1ccccc1Nc1nccs1	none
COc1cc(/C=N/Nc2nc(C)cc(=O)[nH]2)ccc1OC(=O)c1cccnc1	none
Cn1c(=O)c2c(-c3ccc(C(C)(C)C)cc3)n(N3CCOCC3)cc2n(C)c1=O	none
Nc1nc(SCC(=O)Nc2ccc(Br)cc2F)n[nH]1	none
CN(C)c1ccc(/C=C/c2cc[n+](C)cc2)cc1	Insulin prom act 174
COc1ccccc1N1CCN(C(CNS(=O)(=O)c2ccc(C)cc2)c2cccnc2)CC1 (stereo not given)	Insulin prom act 76
COc1cc(C(=O)Oc2cc(C)cc(C)c2)cc(OC)c1OC	Insulin prom act 607.1
CC(NC(=O)/C(=C\c1cccc([N+](=O)[O-])c1)NC(=O)c1ccco1)C(=O)O (stereo not given)	none
CN(C)c1nc(N)nc(CSc2nnnn2-c2ccc(F)cc2)n1	none
O=C(Nc1ccccc1)c1ccncc1	none
CCC(=O)N1CCc2cc(S(=O)(=O)NCCCOC)ccc21	none
N/C(COc1ccccc1)=N\NS(=O)(=O)c1ccccc1	none
CC(=O)Oc1cccc(N2C(=O)c3ccc(C(=O)Nc4c[nH]c(=O)[nH]c4=O)cc3C2=O)c1	Insulin prom act 214
CC(=O)Oc1ccc(NC(=O)C2CCCCC2)c(C(=O)O)c1	none
Cc1cc(C)n2nc(-c3ccc(F)cc3)nc2n1	none
CC(c1ccccn1)N(CCN(C)C)C(=S)Nc1cccc(F)c1 (stereo not given)	none
CC(=O)Nc1ccnc(-c2cccnc2)n1	Insulin prom act 187
Cc1ccc(S(=O)(=O)CC(C)N2CCN(C3CCCCC3)CC2)cc1 (stereo not given)	none
CCOC(=O)C1=C(C)NC(=O)NC1c1ccc(-c2ccccc2F)o1 (stereo not given)	none
CCOC(=O)/C=c1\s/c(=C\c2ccc3cc(OC)ccc3c2)c(=O)n1CC(=O)NCc1ccc2c(c1)OCO2	Insulin prom act 335.3
Cc1cccc(N=C2NC(=O)/C(=C/c3cccs3)S2)c1	none
CCCCOc1ccc(NC(=O)C(=O)NCCC2=CCCCC2)cc1	none
Cc1cc(C(=O)NC2CCCc3ccccc32)c(C)o1 (stereo not given)	none
Cc1ccccc1OCCCC(=O)Nc1nncs1	none
CCN1CCN(S(=O)(=O)c2ccc(Br)s2)CC1	none
Cc1ccccc1-n1nc2c(c1NC(=O)c1cc3ccccc3oc1=O)CS(=O)(=O)C2	none
Cc1ccccc1Cn1ccc(NC(=O)c2cnn3cccnc23)n1	none
Cc1cccc(C)c1NC(=O)C1(N2CCN(C(=O)c3ccco3)CC2)CCCCC1	none
Cc1ccc(S(=O)(=O)N2CCOCC2)cc1C(=O)Nc1c(C)n(C)n(-c2ccccc2)c1=O	none
COc1ccccc1N1C(=O)C2C3CC(c4ccccc4)C(C3)C2C1=O (stereo not given)	none
COC(=O)C(Nc1ccccc1Cl)(c1cc(C)c(O)c(C)c1)C(F)(F)F (stereo not given)	none
CC(=O)OC1OCCOC1NC(=S)Nc1ccc(C)cc1 (stereo not given)	none
CCn1nc(C(=O)Nc2nc3ccccc3[nH]2)c2ccccc2c1=O	none
Cc1ccc(-c2ccc(CCC(=O)O)n2CC(=O)O)cc1	none
O=C(CCC(=O)N1CCc2ccccc21)N1CCc2ccccc21	Insulin prom act 569
COc1cc(/C=C(\C#N)c2nc3ccccc3n2C)cc(OC)c1O	Insulin prom act 479
CCC(=O)Nc1nc(C)nc(C)c1C(C)=O	none
CCC(=O)NC(=S)Nc1ccc(NC(=O)c2ccc(C)c([N+](=O)[O-])c2)cc1	none
Cc1ccccc1NC(=O)C1CCN(S(=O)(=O)c2cccs2)CC1	none
O=C(c1ccco1)N1CCN(C(c2ccccn2)c2nnnn2C2CCCC2)CC1 (stereo not given)	none
CCOC(=O)C1CCCN(C2CC(=O)N(c3ccccc3)C2=O)C1 (stereo not given)	none
COc1ccc(NC(=O)CC2C(=O)N(c3ccc(OC)cc3)C(=O)N2CCc2cccs2)cc1 (stereo not given)	none
CCCCn1nnnc1SCC(=O)NCc1ccccc1	none
Nc1cccc(-c2ccc(CO)o2)c1	none
CN(C)S(=O)(=O)c1ccc(C(=O)Nc2ccc(CN3CCCC3)cc2)cc1	none
CCOc1ccc2c(c1)-c1c(ssc1=S)C(C)(C)N2C(=O)c1ccco1	none
CCOC(=O)c1cn2nc(-c3ccc(OC)cc3)cc2nc1C1CCN(C(=O)OC(C)(C)C)CC1	none
CCCCOc1ccccc1C1C(C(N)=O)=C(C)Nc2nnnn21 (stereo not given)	Insulin prom act 493
CC(C)N(C(=O)COC(=O)c1cc(Cl)cc(Cl)c1N)C(C)C	none

Screening data deposited in PubChem BioAssay by Columbia University Molecular Screening Center.
